Source: ChEMBL document CHEMBL3351561, “Discovery of 9-(1-anilinoethyl)-2-morpholino-4-oxo-pyrido[1,2-a]pyrimidine-7-carboxamides as PI3Kβ/δ inhibitors for the treatment of PTEN-deficient tumours” (Bioorg Med Chem Lett, 2014)
Converted amounts (≈) assume the structure as drawn.

Tests used:
[1] = target: Phosphatidylinositol 4,5-bisphosphate 3-kinase catalytic subunit gamma isoform (Homo sapiens, UniProt P48736); test: Inhibition of human recombinant PI3Kgamma assessed as depletion of ATP substrate by Ultra Glo luciferase assay
Phosphatidylinositol 4,5-bisphosphate 3-kinase catalytic subunit gamma isoform, sequence (P48736 whole entry, canonical isoform): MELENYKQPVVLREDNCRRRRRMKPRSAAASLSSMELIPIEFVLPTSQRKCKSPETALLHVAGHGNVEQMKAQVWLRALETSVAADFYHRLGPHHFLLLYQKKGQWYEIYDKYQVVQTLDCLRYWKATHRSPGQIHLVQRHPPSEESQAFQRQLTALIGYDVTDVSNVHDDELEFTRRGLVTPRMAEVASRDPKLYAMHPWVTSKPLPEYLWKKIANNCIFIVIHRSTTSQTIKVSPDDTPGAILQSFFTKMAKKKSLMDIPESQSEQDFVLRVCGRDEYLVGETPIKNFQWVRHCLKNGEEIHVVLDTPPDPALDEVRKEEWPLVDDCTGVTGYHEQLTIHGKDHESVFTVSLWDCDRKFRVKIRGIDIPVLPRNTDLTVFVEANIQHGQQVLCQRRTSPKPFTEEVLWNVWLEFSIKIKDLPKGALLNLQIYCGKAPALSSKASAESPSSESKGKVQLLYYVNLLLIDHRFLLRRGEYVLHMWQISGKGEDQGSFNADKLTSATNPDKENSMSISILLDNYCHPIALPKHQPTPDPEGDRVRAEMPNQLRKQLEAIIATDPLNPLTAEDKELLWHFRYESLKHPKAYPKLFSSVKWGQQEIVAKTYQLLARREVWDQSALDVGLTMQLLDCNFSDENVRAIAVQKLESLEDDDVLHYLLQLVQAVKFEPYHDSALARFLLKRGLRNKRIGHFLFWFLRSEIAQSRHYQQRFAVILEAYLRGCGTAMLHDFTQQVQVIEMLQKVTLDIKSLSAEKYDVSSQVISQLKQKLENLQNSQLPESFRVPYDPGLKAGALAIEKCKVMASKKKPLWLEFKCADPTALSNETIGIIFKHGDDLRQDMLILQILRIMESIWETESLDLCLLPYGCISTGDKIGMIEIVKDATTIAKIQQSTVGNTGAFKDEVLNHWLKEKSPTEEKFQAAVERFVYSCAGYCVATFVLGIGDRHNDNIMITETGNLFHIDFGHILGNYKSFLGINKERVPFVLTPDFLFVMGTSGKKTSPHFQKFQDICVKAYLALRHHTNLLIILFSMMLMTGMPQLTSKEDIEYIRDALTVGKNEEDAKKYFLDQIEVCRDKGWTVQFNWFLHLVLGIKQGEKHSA
Outline: (§1)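 Enzyme IC50s are reported as the geometric mean of 3 or more values.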

[2] = Ratio of total plasma concentration in PTEN-null human PC3 cells xenografted in SCID mouse at 200 mg/kg, po single dose at 8 hrs to IC50 for PI3Kbeta in human […] cells; set-up: species or system PC-3
Outline: (§2)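 SCID mice bearing PTEN-null PC3 prostate tumour xenografts got a single oral dose given as a suspension. Total plasma concentration was measured at the sampled time points (0.5, 4 or 8 h). The value is the […] cover over the PI3Kβ cellular IC50, which comes from inhibition of Ser473 Akt phosphorylation in PTEN-null MDA-MB-468 breast adenocarcinoma cells.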

[3] = target: T1, Phosphatidylinositol 4,5-bisphosphate 3-kinase catalytic subunit delta isoform (Homo sapiens, UniProt O00329); test: Inhibition of human recombinant PI3Kdelta assessed as depletion of ATP substrate by Ultra Glo luciferase assay; outline: as §1
T1 sequence (O00329 whole entry): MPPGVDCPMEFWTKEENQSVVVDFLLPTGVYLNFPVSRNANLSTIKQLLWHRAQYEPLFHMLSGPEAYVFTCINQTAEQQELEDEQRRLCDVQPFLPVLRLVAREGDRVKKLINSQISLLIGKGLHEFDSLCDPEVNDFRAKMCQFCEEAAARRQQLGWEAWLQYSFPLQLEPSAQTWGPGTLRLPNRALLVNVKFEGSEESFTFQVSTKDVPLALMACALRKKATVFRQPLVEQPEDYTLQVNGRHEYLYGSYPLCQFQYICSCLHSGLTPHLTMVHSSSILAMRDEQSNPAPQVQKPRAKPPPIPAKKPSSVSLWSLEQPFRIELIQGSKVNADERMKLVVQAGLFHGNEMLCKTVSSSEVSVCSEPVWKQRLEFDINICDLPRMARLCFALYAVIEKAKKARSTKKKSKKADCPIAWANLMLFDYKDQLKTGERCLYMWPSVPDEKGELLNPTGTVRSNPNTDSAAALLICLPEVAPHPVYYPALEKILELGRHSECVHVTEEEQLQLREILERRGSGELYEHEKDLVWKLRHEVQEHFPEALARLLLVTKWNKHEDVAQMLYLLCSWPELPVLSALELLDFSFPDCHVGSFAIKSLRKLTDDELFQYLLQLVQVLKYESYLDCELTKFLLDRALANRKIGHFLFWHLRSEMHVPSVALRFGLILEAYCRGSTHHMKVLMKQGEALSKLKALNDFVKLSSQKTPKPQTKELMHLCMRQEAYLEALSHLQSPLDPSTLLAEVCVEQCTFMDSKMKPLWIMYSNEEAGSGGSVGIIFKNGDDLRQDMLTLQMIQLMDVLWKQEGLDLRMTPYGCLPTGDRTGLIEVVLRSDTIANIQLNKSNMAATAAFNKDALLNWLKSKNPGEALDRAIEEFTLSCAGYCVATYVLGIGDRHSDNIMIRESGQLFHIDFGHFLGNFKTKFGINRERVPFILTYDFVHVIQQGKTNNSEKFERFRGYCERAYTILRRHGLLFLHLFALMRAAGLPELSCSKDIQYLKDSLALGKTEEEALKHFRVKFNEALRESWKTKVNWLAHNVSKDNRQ

[4] = Total plasma concentration in SCID mouse xenografted with PTEN-null human PC3 cells at 200 mg/kg, po measured after 4 hrs; type: ADME, organism-based, PC-3; set-up: dose 200 mg/kg, route oral
Outline: (§3)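 Total plasma concentration was measured in SCID mice carrying PC3 xenografts after a single oral dose given as a suspension (50, 100 or 200 mg/kg). Samples were taken at 0.5 to 8 h.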

[5] = Ratio of total plasma concentration in PTEN-null human PC3 cells xenografted in SCID mouse at 200 mg/kg, po single dose at 0.5 hrs to IC50 for PI3Kbeta in human […] cells; set-up: species or system PC-3; outline: as §2
[6] = Fraction unbound in mouse plasma; type: ADME, cell-free
Outline: (§4)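 Protein binding was measured in nude mouse plasma and in human plasma and is expressed as fraction unbound (%).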

[7] = Clearance in mouse plasma at 5 umol/kg, iv and 30 umol/kg, po; type: ADME, organism-based
Outline: (§5)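 […] mice were dosed at 5 µmol/kg i.v. and 30 µmol/kg p.o. Clearance is given in mL/min/kg and oral bioavailability in %.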

[8] = Intrinsic clearance in human hepatocytes measured per 10^6 cells; type: ADME, cell-based, Hepatocyte; conditions: read-out: CLH
Outline: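 Intrinsic clearance was measured in human hepatocytes and is expressed in µL/min/10^6 cells.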

[9] = Fraction unbound in human plasma; type: ADME, cell-free; outline: as §4
[10] = target: T2, Phosphatidylinositol 4,5-bisphosphate 3-kinase catalytic subunit beta isoform (Homo sapiens, UniProt P42338); test: Inhibition of human recombinant PI3Kbeta assessed as depletion of ATP substrate by Ultra Glo luciferase assay; outline: as §1
T2 sequence (P42338 whole entry, canonical isoform): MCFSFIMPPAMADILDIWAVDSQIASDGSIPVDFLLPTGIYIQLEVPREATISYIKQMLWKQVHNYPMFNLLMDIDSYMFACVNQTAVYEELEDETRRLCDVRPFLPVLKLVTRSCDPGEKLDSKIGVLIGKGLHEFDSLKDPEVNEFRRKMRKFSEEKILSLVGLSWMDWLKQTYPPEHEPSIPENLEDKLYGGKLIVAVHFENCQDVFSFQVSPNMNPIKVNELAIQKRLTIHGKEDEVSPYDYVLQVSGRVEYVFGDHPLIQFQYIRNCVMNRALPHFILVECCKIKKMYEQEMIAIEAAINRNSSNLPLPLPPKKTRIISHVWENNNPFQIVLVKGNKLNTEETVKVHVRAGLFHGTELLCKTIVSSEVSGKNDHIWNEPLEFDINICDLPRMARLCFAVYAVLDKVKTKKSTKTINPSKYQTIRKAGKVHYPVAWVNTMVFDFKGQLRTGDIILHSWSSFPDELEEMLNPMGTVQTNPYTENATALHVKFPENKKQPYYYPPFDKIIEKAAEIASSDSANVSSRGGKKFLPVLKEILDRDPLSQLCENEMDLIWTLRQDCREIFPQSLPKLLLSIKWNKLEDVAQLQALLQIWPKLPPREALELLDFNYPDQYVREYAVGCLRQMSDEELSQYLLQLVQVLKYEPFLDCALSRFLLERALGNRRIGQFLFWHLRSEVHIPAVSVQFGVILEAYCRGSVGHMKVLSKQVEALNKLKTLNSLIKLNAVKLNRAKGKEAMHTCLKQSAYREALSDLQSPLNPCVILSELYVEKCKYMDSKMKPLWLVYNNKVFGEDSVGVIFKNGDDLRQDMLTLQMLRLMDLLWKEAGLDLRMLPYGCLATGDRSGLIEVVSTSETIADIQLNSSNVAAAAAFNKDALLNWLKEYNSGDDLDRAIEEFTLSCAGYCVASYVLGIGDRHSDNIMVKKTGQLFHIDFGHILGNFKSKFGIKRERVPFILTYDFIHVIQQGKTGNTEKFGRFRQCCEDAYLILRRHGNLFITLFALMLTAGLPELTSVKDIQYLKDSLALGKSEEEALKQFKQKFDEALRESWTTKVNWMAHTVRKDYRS

[11] = Total plasma concentration in SCID mouse xenografted with PTEN-null human PC3 cells at 200 mg/kg, po measured after 8 hrs; type: ADME, organism-based, PC-3; set-up: dose 200 mg/kg, route oral; outline: as §3
Mus musculus [12] = test: Inhibition of Akt phosphorylation in SCID mouse xenografted with PTEN-null human PC3 cells at 200 mg/kg, po measured after 8 hrs; type: functional; conditions: PC-3, 8 h
Outline: (§6)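 SCID mice carrying PTEN-null PC3 prostate xenografts received a single oral dose as a suspension (50, 100 or 200 mg/kg).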

Mus musculus [13] = test: Inhibition of Akt phosphorylation in SCID mouse xenografted with PTEN-null human PC3 cells at 200 mg/kg, po measured after 30 mins; type: functional; conditions: PC-3, 0.5 h; outline: as §6
[14] = Solubility of the compound in phosphate buffer at pH 7.4; type: physicochemical
Outline: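 Solubility was measured from solid material in phosphate buffer at pH 7.4.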

[15] = target: T3, Phosphatidylinositol 4,5-bisphosphate 3-kinase catalytic subunit alpha isoform (Homo sapiens, UniProt P42336); test: Inhibition of PI3Kalpha in human BT474 cells assessed as inhibition of […] Akt phosphorylation after 2 hrs by fluorescence assay; type: cell-based, BT-474
T3 sequence (P42336 whole entry, canonical isoform): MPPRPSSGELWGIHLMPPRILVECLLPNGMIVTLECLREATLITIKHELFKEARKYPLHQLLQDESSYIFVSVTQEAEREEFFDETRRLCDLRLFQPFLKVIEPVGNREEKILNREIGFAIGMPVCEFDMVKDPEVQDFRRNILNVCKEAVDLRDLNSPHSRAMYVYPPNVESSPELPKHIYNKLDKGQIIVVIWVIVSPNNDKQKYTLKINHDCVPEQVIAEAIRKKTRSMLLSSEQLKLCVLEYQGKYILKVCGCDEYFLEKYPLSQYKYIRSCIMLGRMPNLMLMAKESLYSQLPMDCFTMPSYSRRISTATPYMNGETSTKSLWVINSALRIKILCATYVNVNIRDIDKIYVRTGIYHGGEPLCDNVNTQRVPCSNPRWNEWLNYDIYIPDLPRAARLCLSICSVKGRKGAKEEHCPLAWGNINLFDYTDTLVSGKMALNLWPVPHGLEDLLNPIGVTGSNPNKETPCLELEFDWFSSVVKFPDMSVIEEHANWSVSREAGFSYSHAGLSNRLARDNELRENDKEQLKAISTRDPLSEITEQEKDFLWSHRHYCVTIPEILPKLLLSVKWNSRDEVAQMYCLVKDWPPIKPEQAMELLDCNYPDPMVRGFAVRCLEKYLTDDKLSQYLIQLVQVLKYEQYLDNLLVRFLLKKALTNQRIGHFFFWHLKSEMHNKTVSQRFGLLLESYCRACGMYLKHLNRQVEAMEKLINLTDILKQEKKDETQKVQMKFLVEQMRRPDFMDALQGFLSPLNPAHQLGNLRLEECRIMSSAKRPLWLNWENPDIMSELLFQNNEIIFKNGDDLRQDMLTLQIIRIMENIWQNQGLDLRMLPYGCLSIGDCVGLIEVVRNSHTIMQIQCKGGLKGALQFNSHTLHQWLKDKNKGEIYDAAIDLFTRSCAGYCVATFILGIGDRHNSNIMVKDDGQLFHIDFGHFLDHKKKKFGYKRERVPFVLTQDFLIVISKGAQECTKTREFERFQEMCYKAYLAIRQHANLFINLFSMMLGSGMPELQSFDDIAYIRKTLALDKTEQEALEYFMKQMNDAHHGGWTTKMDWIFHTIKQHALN
Outline: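 BT474 cells were seeded in DMEM with 10% FCS and 1% glutamine and left to adhere overnight, then treated with compound in DMSO for 2 h at 37 °C and 5% CO2. Cells were lysed with a phosphatase/protease-inhibitor buffer. Lysate was captured on anti-total-Akt plates, probed with anti-phospho-Akt Thr308 and an HRP secondary, and read by fluorescence (ex 325/em 420 nm). Values are the geometric mean of ≥2 determinations.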

[16] = Bioavailability in mouse plasma at 5 umol/kg, iv and 30 umol/kg, po; type: ADME, organism-based; outline: as §5
[17] = target: T2, Phosphatidylinositol 4,5-bisphosphate 3-kinase catalytic subunit beta isoform; test: Inhibition of PI3Kbeta in human MAD-MB-468 cells assessed as inhibition of Ser473 Akt phosphorylation by cellular potency assay
[18] = Ratio of total plasma concentration in PTEN-null human PC3 cells xenografted in SCID mouse at 200 mg/kg, po single dose at 4 hrs to IC50 for PI3Kbeta in human […] cells; set-up: species or system PC-3; outline: as §2
[19] = Buffer/octanol partition coefficient, log D of the compound at pH 7.4 by shake flask method; type: physicochemical
Outline: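 LogD at pH 7.4 was measured by shake-flask with a buffer/octanol volume ratio of 100:1.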

Mus musculus [20] = test: Inhibition of Akt phosphorylation in SCID mouse xenografted with PTEN-null human PC3 cells at 200 mg/kg, po measured after 4 hrs; type: functional; conditions: PC-3, 4 h; outline: as §6
[21] = Apparent permeability from apical (pH 6.5) to […] of human Caco2 cells; type: ADME, cell-based; conditions: Caco-2, pH 6.5
[22] = Total plasma concentration in SCID mouse xenografted with PTEN-null human PC3 cells at 200 mg/kg, po measured after 30 mins; type: ADME, organism-based, PC-3; set-up: dose 200 mg/kg, route oral; outline: as §3
[23] = target: T3, Phosphatidylinositol 4,5-bisphosphate 3-kinase catalytic subunit alpha isoform; test: Inhibition of human recombinant PI3Kalpha assessed as depletion of ATP substrate by Ultra Glo luciferase assay; outline: as §1
[24] = Ratio of total plasma concentration in PTEN-null human PC3 cells xenografted in SCID mouse at 100 mg/kg, po single dose at 0.5 hrs to IC50 for PI3Kbeta in human […] cells; set-up: species or system PC-3; outline: as §2
Mus musculus [25] = test: Inhibition of Akt phosphorylation in SCID mouse xenografted with PTEN-null human PC3 cells at 100 mg/kg, po measured after 4 hrs; type: functional; conditions: PC-3, 4 h; outline: as §6
[26] = Total plasma concentration in SCID mouse xenografted with PTEN-null human PC3 cells at 100 mg/kg, po measured after 30 mins; type: ADME, organism-based, PC-3; set-up: dose 100 mg/kg, route oral; outline: as §3
Homo sapiens = species on record: Homo sapiens; test: Ratio of IC50 for PI3Kalpha human BT474 cells to IC50 PI3Kbeta in human […] cells
Mus musculus [27] = test: Inhibition of Akt phosphorylation in SCID mouse xenografted with PTEN-null human PC3 cells at 100 mg/kg, po measured after 30 mins; type: functional; conditions: PC-3, 0.5 h; outline: as §6
[28] = Ratio of total plasma concentration in PTEN-null human PC3 cells xenografted in SCID mouse at 100 mg/kg, po single dose at 4 hrs to IC50 for PI3Kbeta in human MAD-MB-468 cells; set-up: species or system PC-3
[29] = Total plasma concentration in SCID mouse xenografted with PTEN-null human PC3 cells at 100 mg/kg, po measured after 4 hrs; type: ADME, organism-based, PC-3; set-up: dose 100 mg/kg, route oral; outline: as §3
[30] = Half life in mouse plasma at 5 umol/kg, iv and 30 umol/kg, po; type: ADME, organism-based

Row | SMILES | IC50 [1] | IC50 [3] | fraction unbound [6] | clearance [7] | hepatocyte CLint [8] | fraction unbound [9] | IC50 [10] | solubility [14] | IC50 [15] | bioavailability [16] | IC50 [17] | logD [19] | Papp A→B [21] | IC50 [23] | also measured
1 | CC(Nc1ccc(F)c(F)c1)c1cc(C(=O)N(C)C)cn2c(=O)cc(N3CCOCC3)nc12 (single isomer, unassigned; (-)) | 3000 nM | 45 nM | 0.087 | 74 mL/min/kg | 9 µL/min/1e6 cells | 0.14 | 7 nM | 20 µM (≈ 9.15 µg/mL) | 4700 nM | 35% | 34 nM | 2.7 | 44 ×10⁻⁶ cm/s | 340 nM | Ratio [2]: 2.5; concentration at 4 h [4]: 2.3 µM; Ratio [5]: 10; concentration at 8 h [11]: 0.3 µM; inhibition in vivo at 200 mg/kg (Mus musculus [12]): 71%; inhibition in vivo at 200 mg/kg (Mus musculus [13]): 81%; Ratio [18]: 5.9; inhibition in vivo at 200 mg/kg (Mus musculus [20]): 81%; concentration at 0.5 h [22]: 3.9 µM
2 | CC(Nc1ccc(F)cc1)c1cc(C(=O)N(C)C)cn2c(=O)cc(N3CCOCC3)nc12 (single isomer, unassigned; (-)) | 13500 nM | 230 nM | 0.12 | 45 mL/min/kg | 3 µL/min/1e6 cells | 0.21 | 37 nM | 130 µM (≈ 57.1 µg/mL) | 11600 nM | 70% | 62 nM | 2.3 | 34 ×10⁻⁶ cm/s | 1300 nM | Ratio [24]: 140; inhibition in vivo at 100 mg/kg (Mus musculus [25]): 60%; concentration at 0.5 h [26]: 71 µM; Ratio IC50 (Homo sapiens): 190; inhibition in vivo at 100 mg/kg (Mus musculus [27]): 85%; Ratio [28]: 16; concentration at 4 h [29]: 8.1 µM; half-life [30]: 1.1 h
